High-throughput results as filed in PubChem.
A selection: hits, their analogues and other compounds. The true share with any hit is near 3.1%.
SENP8 block-1 = blocks the human protease SENP8; Q96LD8; purified SENP8, Z-RLRGG-aminoluciferin cleavage, luminescence; inhibition, % at 10 µM; 330,000 tested, 1.2% active; in the data active = inhibition above about 50%
Apaf-1 inh = inhibitors of human Apaf-1 apoptosome. O14727. reconstituted apoptosome caspase-3 activity, DEVD-Rh110 fluorescence. inhibition, % at 20 µM. 330,000 tested, 0.71% active; active = inhibition of at least 40% at 20 µM;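 also: plate controls were DMSO wells for no effect and DEVD-CHO caspase inhibitor wells for full effect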
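Material: biochemical Apaf-1 apoptosome reconstitution. Medium: Hepes buffer, pH 7.5. Also added: cytochrome c activation, bis-DEVD rhodamine 110 substrate. Timing: 30 min compound preincubation, 50 min activation, room temperature. Measured by: rhodamine 110 fluorescence at Ex 480/Em 540 nm.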
SENP8 block-2 = SENP8 (human) protease inhibition | Q96LD8 | recombinant SENP8, Nedd8 substrate fluorescence | inhibition, % at 20 µM | 360,000 tested, 0.64% active; in the data active = inhibition mostly above about 40%, no sharp cut-off; inactive = mostly below about 27%
SENP7 inh = inhibitors of human SENP7 protease | recombinant SENP7, Z-RLRGG-aminoluciferin luminescence, 40 min | 330,000 tested, 1.5% active | Q9BQF6 | inhibition, % at 5 µM;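 active = inhibition above about 50% at the single test dose, limit read from the data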;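 also: plate controls were DMSO with enzyme for no effect and no enzyme buffer wells for full effect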
Target sequence (Q9BQF6 706-1050 limits assumed): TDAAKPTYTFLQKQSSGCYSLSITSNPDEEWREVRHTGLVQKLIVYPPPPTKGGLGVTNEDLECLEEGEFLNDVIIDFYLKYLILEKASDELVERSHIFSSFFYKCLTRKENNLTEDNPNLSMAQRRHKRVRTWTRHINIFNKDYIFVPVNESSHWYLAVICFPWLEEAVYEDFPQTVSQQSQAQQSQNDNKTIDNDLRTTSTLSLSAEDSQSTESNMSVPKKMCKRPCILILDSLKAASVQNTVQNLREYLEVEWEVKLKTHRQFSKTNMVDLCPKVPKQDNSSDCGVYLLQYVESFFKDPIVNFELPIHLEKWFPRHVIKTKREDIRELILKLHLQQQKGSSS
SENP6 block = SENP6 protease inhibition. Recombinant SENP6 catalytic domain, aminoluciferin luminescence. Q9GZR1. 330,000 tested, 1.8% active. inhibition, % at 10 µM. AID 2599;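 active = inhibition above about 50% at the single tested dose, limit read from the data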;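 also: plate controls were DMSO wells with enzyme for no effect and DMSO wells lacking enzyme for full effect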
UBC13 inh = blocks human UBC13 polyubiquitin chain formation; TR-FRET; inhibition, % at 20 µM; P61088; 330,000 tested, 0.47% active; in the data active = inhibition above about 45%, passing the limit was not always enough
SENP8 confirm = human SENP8 inhibition, confirmed. AID 488912. inhibition, % at 12.5 µM. Recombinant SENP8, Z-RLRGG-aminoluciferin luminescence, 60 min. 6,200 tested, 40% active. shares compounds with SENP7 inh;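 active = mean inhibition across replicates above about 50%, limit read from the data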
SENP6 conf = human SENP6 inhibition, confirmed. shares compounds with SENP7 inh. recombinant SENP6, Z-RLRGG-aminoluciferin luminescence. inhibition, % at 12.5 µM. 6,200 tested, 58% active. AID 488915
SENP7 confirm = confirmation of human SENP7 protease inhibitors; shares compounds with SENP7 inh; recombinant SENP7, Z-RLRGG-aminoluciferin luminescence, 40 min; inhibition, % at 12.5 µM; 6,200 tested, 69% active; AID 488917
Casp3 SENP sel = caspase-3 inhibition (SENP selectivity assay); shares compounds with SENP7 inh; purified caspase-3, Z-DEVD-aminoluciferin luminescence, 60 min; inhibition, % at 12.5 µM; 6,200 tested, 60% active;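 active = mean inhibition above about 50%, limit read from the data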;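 also: plate controls were enzyme with DMSO for no effect and wells without caspase-3 for full effect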
Target sequence (P42574 28-227 limits assumed): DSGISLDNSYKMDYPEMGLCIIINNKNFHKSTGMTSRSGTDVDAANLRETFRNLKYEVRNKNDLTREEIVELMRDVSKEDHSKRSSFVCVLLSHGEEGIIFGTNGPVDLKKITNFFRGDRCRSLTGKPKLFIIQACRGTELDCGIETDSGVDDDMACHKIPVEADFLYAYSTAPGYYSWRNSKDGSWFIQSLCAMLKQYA
SENP luc ctr = luminescence interference (SENP counter-screen). shares compounds with SENP7 inh. Pre-incubated SENP8/Z-RLRGG-aminoluciferin, luciferase luminescence interference. inhibition, % at 12.5 µM. 6,200 tested, 39% active. AID 488919;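 active = mean inhibition above about 50% when retested at one dose, limit read from the data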;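 also: plate controls were DMSO wells with completed reaction for no effect and substrate without enzyme for full effect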
Starred values were filed as active, the others as inactive.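 The calls were made as follows, unless noted: active = mean inhibition above about 50% in the one-dose retest (limit read from the data); inactive = the rest.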

Fc1ccc(-c2csc(Nc3ccccn3)n2)cc1 was read as SENP8 block-1 83.5*, Apaf-1 inh 29.4, SENP8 block-2 7.8, SENP7 inh 89.7*, SENP6 block 86.9*, UBC13 inh -5.4, SENP8 confirm 91.2*, SENP6 conf 92.2*, SENP7 confirm 99.8*, Casp3 SENP sel 70.1* and SENP luc ctr 58.4*.
Screening Cn1c(OCC2CCCO2)nc2cc(-c3ccccc3)sc2c1=O (stereo not drawn) returned SENP8 block-2 -18.8.
COc1cc(/C=C/c2ccc3cccc(O)c3n2)c(Br)cc1O was read as SENP8 block-1 87.1*, Apaf-1 inh 7.4, SENP8 block-2 -218.6, SENP7 inh 76.8*, SENP6 block 84.2*, UBC13 inh -10.2, SENP8 confirm 63.4*, SENP6 conf 86.3*, SENP7 confirm 99.5*, Casp3 SENP sel 54.6* and SENP luc ctr 10.2.
Screening COc1cccc(C(=O)COC(=O)c2cccs2)c1 returned SENP8 block-1 77.0*, Apaf-1 inh 6.5, SENP8 block-2 8.3, SENP7 inh 86.2*, SENP6 block 84.1*, UBC13 inh 4.0, SENP8 confirm 0.7, SENP6 conf 80.8*, SENP7 confirm 96.6*, Casp3 SENP sel 84.3* and SENP luc ctr 82.2*.
Screening O=C(Nc1nc2ccccc2s1)c1ccc(Cl)s1 returned SENP8 block-1 66.7*, Apaf-1 inh 5.3, SENP8 block-2 -289.1, SENP7 inh 82.2*, SENP6 block 76.7*, UBC13 inh 13.1, SENP8 confirm 13.5, SENP6 conf 49.5, SENP7 confirm 50.6*, Casp3 SENP sel 41.1 and SENP luc ctr 16.8.
CSc1ccccc1NC(=S)Nc1cc(C)cc(C)c1 was read as SENP8 block-1 -8.0, Apaf-1 inh 12.9, SENP8 block-2 14.8, SENP7 inh -8.5, SENP6 block -17.8 and UBC13 inh -6.5.
Screening COc1cccc(/C=N/NC(=O)c2ccoc2C)c1O returned SENP8 block-1 87.4*, Apaf-1 inh 2.6, SENP8 block-2 -43.1, SENP7 inh 94.5*, SENP6 block 91.5*, UBC13 inh -13.2, SENP8 confirm 93.0*, SENP6 conf 93.3*, SENP7 confirm 100.2*, Casp3 SENP sel 96.6* and SENP luc ctr 39.9.
Cc1nc(Cl)cc(N/N=C/c2ccc(O)cc2)n1 was read as SENP8 block-1 89.3*, Apaf-1 inh 4.8, SENP8 block-2 1.5, SENP7 inh 90.6*, SENP6 block 87.3*, UBC13 inh -1.5, SENP8 confirm 90.1*, SENP6 conf 89.6*, SENP7 confirm 99.4*, Casp3 SENP sel 89.8* and SENP luc ctr 87.2*.
For FC(F)(F)c1ccc(CSc2ccccn2)cc1 the results were SENP8 block-1 -13.4, Apaf-1 inh -18.5, SENP8 block-2 13.6, SENP7 inh -5.4, SENP6 block -7.9 and UBC13 inh 5.5.
For COc1cc(OC)cc(-c2noc([C@H]3C[C@H](O)[C@@H](CO)O3)n2)c1 the results were SENP8 block-2 6.6.
CCc1cccc(CC)c1NC(=S)/C(=C(\[O-])c1ccc(Cl)s1)[n+]1ccccc1 was read as SENP8 block-1 2.0, Apaf-1 inh 14.9, SENP8 block-2 12.0, SENP7 inh 3.8, SENP6 block 5.0 and UBC13 inh -17.2.
For COc1ccc(C(=O)COC(=O)c2sccc2C)cc1OC the results were SENP8 block-1 -0.4, Apaf-1 inh -2.9, SENP8 block-2 8.0, SENP7 inh -0.2, SENP6 block 2.0 and UBC13 inh 12.3.
For Fc1ccccc1-c1nc(-c2ccncc2)no1 the results were SENP8 block-1 77.2*, Apaf-1 inh -11.4, SENP8 block-2 15.1, SENP7 inh 84.2*, SENP6 block 84.9*, UBC13 inh 4.7, SENP8 confirm 81.9*, SENP6 conf 83.7*, SENP7 confirm 97.9*, Casp3 SENP sel 89.9* and SENP luc ctr 71.9*.
Screening C(=N\N=C\c1ccccc1)/c1ccccc1 returned SENP8 block-1 65.1*, Apaf-1 inh 9.9, SENP8 block-2 5.4, SENP7 inh 69.5*, SENP6 block 83.0*, UBC13 inh 0.0, SENP8 confirm -2.2, SENP6 conf 66.9*, SENP7 confirm 94.3*, Casp3 SENP sel 62.3* and SENP luc ctr 10.4.
`COc1ccc2cc3cc(C(=O)N(C)C4CCCCC4)oc3nc2c1` gave SENP8 block-1 52.2*, Apaf-1 inh 18.4, SENP8 block-2 -400.2, SENP7 inh 60.5*, SENP6 block 59.5*, UBC13 inh 9.2, SENP8 confirm 6.0, SENP6 conf 4.5, SENP7 confirm 32.4, Casp3 SENP sel 37.7 and SENP luc ctr -1.0.
For Cc1ccc(NC(=O)CSc2nnc(NC3CC3)s2)cc1S(=O)(=O)N1CCOCC1 the results were SENP8 block-2 1.6.
`COc1cccc(C(=O)Nc2ccc(F)cc2F)c1` gave SENP8 block-1 -4.1, Apaf-1 inh 4.8, SENP8 block-2 16.7, SENP7 inh 37.0, SENP6 block -38.9 and UBC13 inh 6.2.
N/C(=N\OC(=O)c1ccc(Cl)c(Cl)c1)c1ccccn1 was read as SENP8 block-1 68.4*, Apaf-1 inh -5.9, SENP8 block-2 4.3, SENP7 inh 94.7*, SENP6 block 85.2*, UBC13 inh 1.8, SENP8 confirm 36.1, SENP6 conf 46.7, SENP7 confirm 65.0*, Casp3 SENP sel 82.0* and SENP luc ctr 59.2*.
Screening Cc1ccc(OCC(=O)NNC(=O)c2ccc(F)c(S(=O)(=O)N3CCOCC3)c2)cc1C returned SENP8 block-2 10.6.
`Cc1ccc2[nH]c(-c3cccc(N)c3)cc2c1` gave SENP8 block-1 56.4*, Apaf-1 inh 12.1, SENP8 block-2 -303.8, SENP7 inh 69.9*, SENP6 block 16.1, UBC13 inh 9.1, SENP8 confirm 56.6*, SENP6 conf 76.9*, SENP7 confirm 93.5*, Casp3 SENP sel 31.7 and SENP luc ctr 53.3*.
Screening COc1ccc(C(CNC(=O)c2cccc(NS(=O)(=O)c3ccccc3)c2)N(C)C)cc1 (stereo not drawn) returned SENP8 block-1 -1.2, Apaf-1 inh 3.2, SENP8 block-2 -29.5, SENP7 inh -9.1, SENP6 block 0.7 and UBC13 inh -0.4.
